Measurements from ChEMBL document CHEMBL1132620, “Piperazine imidazo[1,5-a]quinoxaline ureas as high-affinity GABAA ligands of dual functionality” (J Med Chem, 1999).
Activity calls are given as the source filed them. The calls are words filed in the database; no cut-off is given here.

Experiments:
[1] = target: T1, GABA-A receptor; anion channel (Rattus norvegicus) (UniProt O09028+P15431+P18506+P18508+P19969+P20236+P23574+P23576+P28471+P28473+P30191+P62813+P63079+P63138+Q91ZM7+Q9ES14); experiment: Inhibition of [35S]TBPS binding to GABA-A Benzodiazepine receptor of rat brain membranes; format: cell membranes; conditions: Membrane
[2] = target: T2, GABA-A receptor; alpha-1/beta-2/gamma-2 (Homo sapiens) (UniProt P14867+P47870+P18507); experiment: (§1) In vitro GABA-mediated chloride current in A293 cells expressing GABA-A benzodiazepine receptor alpha-1-beta-2-gamma-2 subunits at 5 uM; format: functional, cell-based; conditions: HEK293
[3] = system: Rattus norvegicus; experiment: In vivo efficacy evaluated for ability to antagonize metrazole induced clonic convulsions in rat after ip injection; format: functional
[4] = target: T1, GABA-A receptor; anion channel (Rattus norvegicus); experiment: (§2) Displacement of [3H]flunitrazepam from GABA-A benzodiazepine receptor of rat cortical membranes; format: cell membranes; parameters: concentration or dose not given beside the values; conditions: Membrane, concentration not given here
Procedure, shortened: (§3)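 Rat membranes incubated 60 min at 4 °C with [3H]flunitrazepam, 50 µg membrane protein and graded test drug in 200 µL containing NaCl, 10 mM Hepes/Tris pH 7.4 and 1 mM MgCl2; bound ligand separated by rapid filtration on GF/B; mean affinity, SE ≤10% of mean.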

[5] = target: GABA-A receptor; anion channel; experiment: as §2; format: cell membranes, Membrane; procedure, shortened: as §3
[6] = system: Mus musculus; experiment: In vivo acute electroshock physical dependence activity in mice; Active; format: functional, organism-based
[7] = organism: Mus musculus; experiment: Ability to antagonize the muscle relaxation effect in mice caused by a benzodiazepine full agonist, triazolam.; format: functional
Procedure, shortened: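 Muscle relaxation induced by triazolam; test compound and triazolam given separately, traction scored 30 min after dosing; ED50 for blocking the relaxant effect.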

[8] = system: Mus musculus; experiment: In vivo acute electroshock physical dependence activity in mice; Not active.; format: functional, organism-based
[9] = system: Mus musculus; experiment: In vivo efficacy is evaluated by percent control of cerebellar GMP levels in (drug+stress) treated mice/mice under stress; format: functional; parameters: concentration or dose not given beside the values
Procedure, shortened: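 Male CF-1 mice given drug orally in vehicle 122 before electric footshock stress, controls given vehicle (1 mL/100 g); killed 30 min after treatment; cerebellum homogenized in 1% perchloric acid, iced 30 min, boiled 5 min, spun 17000g 20 min; supernatant cGMP by radioimmunoassay, expressed as % of stress control.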

[10] = target: T1, GABA-A receptor; anion channel (Rattus norvegicus); experiment: Shift in [35S]TBPS binding to GABA-A Benzodiazepine receptor of rat brain membrane
[11] = target: GABA A receptor alpha-3/beta-2/gamma-2 (Homo sapiens) (UniProt P47870+P18507+P34903); experiment: In vitro GABA-mediated chloride current in A293 cells expressing GABA-A benzodiazepine receptor alpha-3-beta-2-gamma-2 subunits at 5 uM; format: functional, cell-based; conditions: HEK293
[12] = target: T2, GABA-A receptor; alpha-1/beta-2/gamma-2 (Homo sapiens); experiment: as §1; format: functional, cell-based; conditions: HEK293; remark: listed apart in the source
[13] = Half-life after iv dose of 4.97 mg/kg in rats; format: ADME, organism-based; parameters: dose 4.97 mg/kg, route intravenous; conditions: rat, in vivo
[14] = system: Rattus norvegicus; experiment: Mean number of shocks produced by CDPZ in rats at a dose of 12 mg/kg was determined by vogel's punished licking assay; format: functional
Procedure, shortened: (§4)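 Vogel punished licking test in rats; number of shocks accepted recorded per dose group (n 6–10); each dose compared with the 0 mg/kg group of the same experiment by Wilcoxon rank sum test.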

[15] = system: Rattus norvegicus; experiment: Mean number of shocks produced by the compound in rats at a dose of 1 mg/kg was determined by vogel's punished licking assay; format: functional; procedure, shortened: as §4
[16] = Oral bioavailability at a dose of 5.03 mg/kg in rats; format: ADME, organism-based; conditions: rat, in vivo
[17] = Total plasma clearance was determined for the compound after iv dose of 4.97 mg/kg in rats; format: ADME, organism-based; parameters: dose 4.97 mg/kg, route intravenous; conditions: rat, read-out: Clp (converted)
[18] = system: Rattus norvegicus; experiment: Mean number of shocks produced by the compound in rats at a dose of 0.3 mg/kg was determined by vogel's punished licking assay; format: functional; procedure, shortened: as §4
[19] = half-life after po dose of 5.03 mg/kg in rats; format: ADME, organism-based; parameters: dose 5.03 mg/kg, route oral; conditions: rat, in vivo
[20] = Time at which Cmax was reached was determined for the compound after po dose of 5.03 mg/kg in rats; format: ADME, organism-based; parameters: dose 5.03 mg/kg, route oral; conditions: rat, in vivo
Procedure, shortened: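 Male Sprague–Dawley rats dosed orally with compound in a solution formulation, n = 3–4 per compound; serum drug concentrations measured over time, lower limit of quantitation 50 ng/mL. Tmax reported as the range of observed values across animals.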

[21] = Maximum serum concentration was determined for the compound after po dose of 5.03 mg/kg in rats; format: ADME, organism-based; parameters: dose 5.03 mg/kg, route oral; conditions: rat
[22] = system: Rattus norvegicus; experiment: Mean number of shocks produced by the compound in rats at a dose of 10 mg/kg was determined by vogel's punished licking assay; format: functional; procedure, shortened: as §4
[23] = system: Rattus norvegicus; experiment: Mean number of shocks produced by the compound in rats at a dose of 0 mg/kg was determined by vogel's punished licking assay; format: functional; procedure, shortened: as §4
[24] = Area under the curve was determined for the compound after iv dose of 4.97 mg/kg in rats; format: ADME, organism-based; parameters: dose 4.97 mg/kg, route intravenous; conditions: rat, in vivo
[25] = Area under curve was determined for the compound after po dose of 5.03 mg/kg in rats; format: ADME, organism-based; parameters: dose 5.03 mg/kg, route oral; conditions: rat, in vivo
[26] = system: Rattus norvegicus; experiment: Mean number of shocks produced by the compound in rats at a dose of 3 mg/kg was determined by vogel's punished licking assay; format: functional; procedure, shortened: as §4
[27] = target: T1, GABA-A receptor; anion channel (Rattus norvegicus); conditions: Membrane
[28] = system: Mus musculus; experiment: In vivo efficacy was evaluated for their ability to antagonize metrazole induced clonic convulsants in rat after ip injection.
[29] = organism: Mus musculus; experiment: Compound was evaluated for their ability to antagonize the muscle relaxation effects of benzodiazepine full agonist, triazolam.
[30] = system: Mus musculus; experiment: In vivo efficacy is evaluated by percent control of cerebellar GMP content in CF1 mice and result is expressed as crebrellar GMP levels in (drug+stress) treated mice and mice under stress.; format: functional
Procedure, shortened: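 Male CF-1 mice dosed orally in vehicle 122 (controls get vehicle, 1 mL/100 g), then given electric footshock stress. Killed 30 min after dosing. Cerebellum homogenized in 10 volumes of 1% perchloric acid, kept 30 min on ice, boiled 5 min, spun 17000g for 20 min. cGMP measured by radioimmunoassay. Expressed as % of the (drug + stress)/stress response versus vehicle-shock controls.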

Row | SMILES | Shift [1] | Change in Cl- current [2] | ED50 [3] [mg/kg] | inhibition [4] [%] | Ki [5] [nM] | Acute electroshock activity [6] | ED50 [7] [mg/kg] | Acute electroshock activity [8] | Control [9] [%] | Shift [10] | Change in Cl- current [11] | other results
1 | CC(C)(C)OC(=O)c1ncn2c1CN(C(=O)N1CCN(C(C)(C)C)CC1)c1cc(Cl)ccc1-2 | -0.03 | 0.12 | 50 | 62 | 20.9 | Active | > 30 |  |  |  |  | 
2 | CC(C)(C)OC(=O)c1ncn2c1CN(C(=O)N1CCCCC1)c1ccccc1-2 | 0.08 | 0 | > 50 | 44 | 1.35 |  | 4 | inactive | 91 |  |  | 
3 | C[C@@H]1CN(C(=O)N2c3cc(Cl)ccc3-n3cnc(C(=O)OC(C)(C)C)c3C2(C)C)C[C@H](C)N1 |  | 0.96 | 0.4 | 94 | 19.9 | Active |  |  | 30 | 1.23 | 1.08 | 
4 | CN(C)C(=O)N1Cc2c(C(=O)OC(C)(C)C)ncn2-c2ccc(Cl)cc21 | 0.51 | 0.35 | 10.5 |  | 5.56 |  |  |  |  |  |  | 
5 | Cc1ccc2c(c1)N(C(=O)N1C[C@@H](C)N[C@@H](C)C1)Cc1c(C(=O)OC(C)(C)C)ncn1-2 |  | 0.3 |  | 55 | 4.66 | Active | > 30 |  | 73 | 0.38 | 0.1 | Change in Cl- current [12]: 0.84
6 | C[C@@H]1CN(C(=O)N2c3cc(Cl)ccc3-n3cnc(C(=O)OC(C)(C)C)c3C2(C)C)C[C@H](C)N1C |  | 2.6 | 0.6 | 84 | 39.7 | Active | > 30 |  | 38 | 1.43 | 0.68 | 
7 | CN1CCN(C(=O)N2Cc3c(C(=O)OC(C)(C)C)ncn3-c3ccc(Cl)cc32)CC1 |  | 0.98 | 7.4 | 29 | 10.9 |  | 11 |  | 94 | 0.57 | 0.44 | 
8 | C[C@@H]1CN(C(=O)N2Cc3c(C(=O)OC(C)(C)C)ncn3-c3ccc(C(F)(F)F)cc32)C[C@H](C)N1 |  | 0.5 | 21 | 52 | 32.4 |  | > 30 | inactive | 36 | 0.31 | 0.1 | half-life [13]: 2.4 h; Mean no. of shocks [14]: 23; Mean no. of shocks [15]: 4.9; bioavailability [16]: 84%; clearance [17]: 12.2 mL/min/kg; Mean no. of shocks [18]: 4.6; half-life [19]: 2.7 h; Tmax [20]: 1 h; Cmax [21]: 1160 ng/mL; Mean no. of shocks [22]: 7.9; Mean no. of shocks [23]: 4.9; AUC [24]: 7470 ng·h/mL; AUC [25]: 6430 ng·h/mL; Mean no. of shocks [26]: 6.4
9 | CN(C)C(=O)N1Cc2c(-c3noc(C4CC4)n3)ncn2-c2ccccc21 [PNU-91571] | 0.69 | 0.68 | 21 |  |  |  | 1 | inactive | 61 |  |  | 
10 | CC(C)n1c(=O)c2c(-c3noc(C4CC4)n3)ncn2c2ccccc21 [PANADIPLON] |  | 0.04 | 1.6 |  |  |  | 1.7 | inactive | 87 |  |  | Shift [27]: 0.06
11 | Cc1ccc2c(c1)N(C(=O)N1C[C@H](C)N[C@@H](C)C1)Cc1c(C(=O)OC(C)(C)C)ncn1-2 |  | 1.3 | 7.4 | 17 | 25.6 | Active | > 30 |  | 79 | 0.77 |  | Change in Cl- current [12]: 1.3
12 | CC(C)(C)OC(=O)c1ncn2c1CN(C(=O)N1CCOCC1)c1ccccc1-2 | 0 | 0.14 | > 50 |  | 2.47 |  |  |  |  |  |  | 
13 | CN1C(=O)CN=C(c2ccccc2)c2cc(Cl)ccc21 [DIAZEPAM] |  |  |  |  |  |  |  |  |  |  |  | ED50 [28]: 0.5 mg/kg; ED50 [29]: > 30 mg/kg; Control [30]: 0.44%
14 | CC(C)N1[C@H](C)CN(C(=O)N2Cc3c(C(=O)OC(C)(C)C)ncn3-c3ccc(Cl)cc32)C[C@@H]1C |  | -0.32 | 35.3 | 85 | 5.16 |  | > 30 | inactive | 52 | -0.97 |  | Mean no. of shocks [14]: 26; Mean no. of shocks [15]: 5.3; Change in Cl- current [12]: 0.9; Mean no. of shocks [18]: 6.3; Mean no. of shocks [22]: <3.4; Mean no. of shocks [23]: 6.6; Mean no. of shocks [26]: 5
15 | CC1CN(C)CC(C)N1C(=O)N1Cc2c(C(=O)OC(C)(C)C)ncn2-c2ccc(Cl)cc21 (configuration not stated) |  | 1.71 | 6.2 | 32 | 90.2 |  | > 30 | inactive | 100 | 1.02 | 0.69 | 
16 | Cc1ccc2c(c1)N(C(=O)N1C[C@@H](C)N(C)[C@@H](C)C1)Cc1c(C(=O)OC(C)(C)C)ncn1-2 |  | 1.37 | 1.6 | 64 | 9.5 | Active | > 30 |  | 57 | 0.11 | 0.56 | 
